# Experimental data from different studies.
# Target: D(2) dopamine receptor (DRD2, Homo sapiens, UniProt P14416)
Compound,test,system,conditions,quantity,value
O=C(CN1CCO[C@@H](COc2ccccn2)C1)N1CCc2ccccc21,"ligand displacement, radioligand",,10 µM,inhibition,-15.6%
O=C1C2CCCN2C(=O)N1CCCCN1CCN(c2cccc(Cl)c2)CC1 (stereo not shown),"enzyme activity, inhibitor",,10 µM,inhibition,65.4%
C[C@H](c1ccnc(Nc2nc3ccc(-c4cc(N(C)C)ncn4)cc3[nH]2)c1)N1CCN(C(=O)CC(F)(F)F)CC1,ligand displacement,,10 µM,inhibition,5.66%
O=C(CN1CCO[C@H](COc2cccnc2)C1)N1CCc2ccccc21,"ligand displacement, radioligand",,10 µM,inhibition,9.9%
CNc1nc2cc(OCCCCN3CCN(c4cccc5ccc(C)nc45)CC3)ccc2s1,"β-arrestin recruitment, agonist",HTLA,,Emax,< 20%
O=C(CCCN1CCC(O)(c2ccc(Br)cc2)CC1)c1ccc(F)cc1,binding,,,koff,0.00742 s⁻¹
Cc1cccc(N2CCN(CC(O)COc3ccc4ccccc4c3)CC2)c1C (stereo not shown),"enzyme activity, inhibitor",,10 µM,inhibition,24.4%
CO[C@H]1CC[C@H](CNc2ccc(S(=O)(=O)NC(=O)c3ccc(N4CCN(CC5=C(c6ccc(Cl)cc6)CC(C)(C)CC5)CC4)cc3Oc3cnc4[nH]ccc4c3)cc2[N+](=O)[O-])CC1,ligand displacement,,10 µM,inhibition,-24%
O=C(NCCN1CCN(C(=O)c2ccccc2)CC1)C(=O)Nc1ccccc1,"enzyme activity, inhibitor",,10 µM,inhibition,6.4%
CCOc1cc(N2C3COCC2CN(C(=O)[C@H]2C[C@H](O)CN2c2ccc(Cl)cc2)C3)ccc1Cl,cell-free assay,,10 µM,inhibition,7.26%
CCc1ccc(N2CCN(CC(O)COc3ccc(C(C)=O)cc3OC)CC2)cc1 (stereo not shown),"enzyme activity, inhibitor",,10 µM,inhibition,11.2%
Cn1nc(C(=O)NCc2ccc(C(=O)O)cc2)cc1-c1ccc2[nH]ccc2c1,ligand displacement,,10 µM,inhibition,-14.4%
O=C(c1ccccc1Cl)N1CCN(CCNc2cc(=O)oc3ccccc23)CC1,"enzyme activity, inhibitor",,10 µM,inhibition,31.2%
c1cncc(OC[C@@H]2CN(CCN3CCc4ccccc43)CCO2)c1,"ligand displacement, radioligand",,10 µM,inhibition,20.9%
CC(=O)Nc1c(C(C)=O)c(=O)n(C)c2nc(-c3ccc(Cl)cc3Cl)c(-c3ccc(Cl)cc3)cc12,cell-free assay,,10 µM,inhibition,5.73%
COc1ccc2c(c1)CN(CCCN1CCN(c3ccccc3OC)CC1)C2=O,"ligand displacement, radioligand",,10 µM,inhibition,82.1%
CS(=O)(=O)c1cc(C2(NC(=O)c3cncc4c3cnn4-c3ccc(F)cc3)CC2)ccn1,cell-free assay,,10 µM,inhibition,6.62%
COc1cccc(OC[C@@H]2CN(CCN3CCc4ccccc43)CCO2)c1,"ligand displacement, radioligand",,10 µM,inhibition,36.5%
Cc1cc(C)cc(NC(=O)CN2CCN(C(=O)c3ccco3)CC2)c1,"enzyme activity, inhibitor",,10 µM,inhibition,8.3%
Cc1ccc(OC[C@H]2CN(CCN3CCc4ccccc43)CCO2)cn1,"ligand displacement, radioligand",,10 µM,inhibition,16.2%
Cc1[nH]n(-c2ccc([N+](=O)[O-])cc2)c(=O)c1C=NCCN1CCN(C(=O)c2cccc(F)c2)CC1,"enzyme activity, inhibitor",,10 µM,inhibition,20.6%
Clc1cncc(OC[C@H]2CN(CCN3CCc4ccccc43)CCO2)c1,"ligand displacement, radioligand",,10 µM,inhibition,37.8%
O=C(O)[C@H]1[C@H](Cn2nnc3ccccc3c2=O)CC[C@@H]1C(=O)c1ccc(OCCC2CCOCC2)cc1,ligand displacement,,10 µM,inhibition,30.3%
O=C(CN1CCN(c2ccc(F)cc2)CC1)Nc1cc(Cl)cc(Cl)c1,"enzyme activity, inhibitor",,10 µM,inhibition,13.6%
O=C1c2ccccc2CCN1CCCCN1CCN(c2cccc(Cl)c2Cl)CC1,"ligand displacement, radioligand",,10 µM,inhibition,99.3%
